Measured values pooled from the literature.
Protocols differ between the studies behind these lines. Converted amounts (≈) assume the structure as drawn.

SMILES	tested on	test	setting	endpoint	result
O=C(Nc1cccc2ccccc12)c1ccc(COC(Cn2ccnc2)c2ccc(Cl)cc2Cl)cc1 (stereo not shown)	Nakaseomyces glabratus	microbial growth, broth dilution		MIC80	8 µg/mL (≈ 15.5 µM)
CN(C)CCNC(=O)c1ccc(-c2nc3ccc4[nH]ncc4c3c3c2CCCC3)c(F)c1	HCC827	cell growth or viability	72 h	GI50	1.01 µM
COc1ccc(NC(=O)c2ccc(COC(Cn3ccnc3)c3ccc(Cl)cc3Cl)cc2)cc1 (stereo not shown)	Nakaseomyces glabratus	microbial growth, broth dilution		MIC80	0.125 µg/mL (≈ 0.252 µM)
Cc1n[nH]c2ccc3nc(-c4ccc(C(=O)NCCN(C)C)cc4F)c4c(c3c12)CCCC4	HCC827	cell growth or viability	72 h	GI50	0.611 µM
CCCCn1cnc2ccc(-c3ccc(NC(=O)NCc4ccccc4)nc3)cc2c1=O	HCC827	cell growth or viability, CCK-8	72 h	IC50	0.32 µM
COc1cc(C2=CCCc3c2ccc(OC)c3OC(C)c2ccc([N+](=O)[O-])s2)cc(OC)c1OC (stereo not shown)		tubulin polymerisation, inhibitor	20 min	IC50	> 20 µM
O=C(Nc1ccc(F)cc1)c1ccc(COC(Cn2ccnc2)c2ccc(Cl)cc2Cl)cc1 (stereo not shown)	Nakaseomyces glabratus	microbial growth, broth dilution		MIC80	0.25 µg/mL (≈ 0.516 µM)
COc1cc(C2=CCCCc3c2ccc(OC)c3OC(C)c2cnc([N+](=O)[O-])n2C)cc(OC)c1OC (stereo not shown)		tubulin polymerisation, inhibitor	20 min	IC50	> 20 µM
Cc1nc(Nc2ncc(C(=O)Nc3c(C)cccc3Cl)s2)cc(N2CC[C@H](O)C2)n1	OCI-LY19	cell growth or viability, ATP luminescence	10 µM, 72 h	inhibition	9%
Cc1n[nH]c2ccc3nc(-c4ccc(C(=O)NCCN(C)C)cc4)c4c(c3c12)CCCC4	HCC827	cell growth or viability	72 h	GI50	4.07 µM
COc1cc(C2=CCCCc3c2ccc(OC)c3OC(C)c2ccc([N+](=O)[O-])s2)cc(OC)c1OC (stereo not shown)		tubulin polymerisation, inhibitor	20 min	IC50	> 20 µM
Cc1n[nH]c2ccc3nc(-c4ccc(C(=O)NCCN(C)C)cc4)c4c(c3c12)CCCCC4	HCC827	cell growth or viability	72 h	GI50	7.12 µM
Clc1ccc(COC(Cn2ccnc2)c2ccc(Cl)cc2Cl)c(Cl)c1 (stereo not shown)	Nakaseomyces glabratus	microbial growth, broth dilution		MIC80	0.125 µg/mL (≈ 0.3 µM)
